# Reference: ChEMBL document CHEMBL1123617, “Antipsychotic activity of substituted gamma-carbolines” (J Med Chem, 1987)
# pKi: −log10 of the molar value.
# How the values were obtained:
# Mus musculus [1] = test: Ability to inhibit apomorphine (APO) induced stereotyped behavior in mice by intraperitoneal administration of compound; value may range from 22 to 31; assay type: functional; settings: ip
# Rattus norvegicus [2] = test: Potential antipsychotic activity was assessed by measuring the ability to block the conditioned avoidance response(CAR) in rats on oral administration; assay type: functional
# Mus musculus [3] = test: Ability to inhibit apomorphine (APO) induced climbing behavior in mice by intraperitoneal administration of compound.; value may range from 1 to 23; assay type: functional; settings: ip
# Rattus norvegicus [4] = test: Potential antipsychotic activity was assessed by measuring the ability to block the conditioned avoidance response(CAR) in rats on oral administration; insigniificant activity, ip in shelf jump tset; assay type: functional
# [5] = target: T1, Serotonin 2 (5-HT2) receptor (Rattus norvegicus, UniProt P30994+P08909+P14842); test: In vitro 5-hydroxytryptamine 2 receptor affinity by using [3H]spiperone as the radioligand in rat cortical tissue; value may range from 136 to 220
# Rattus norvegicus [6] = test: Potential antipsychotic activity was assessed by measuring the ability to block the conditioned avoidance response(CAR) in rats on oral administration; value may range from 26 to 51; assay type: functional
# Summary of the method: (§1)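 Each session had 60 trials, with a control session before every drug run. Trials with no avoidance response (avoidance block) were summed over rats at each dose and expressed as a percentage of total trials. Control avoidance was set at 100%. The dose giving 50% block (AB50) was fitted by least squares.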
# [7] = target: T1, Serotonin 2 (5-HT2) receptor; test: In vitro 5-hydroxytryptamine 2 receptor affinity by using [3H]spiperone as the radioligand in rat cortical tissue; value may range from 197 to 341
# [8] = target: D(2) dopamine receptor (Rattus norvegicus) (UniProt P61169); test: In vitro Dopamine receptor D2 affinity by using [3H]spiperone as the radioligand in rat limbic system at 1 uM; assay type: tissue-based
# Rattus norvegicus [9] = test: Potential antipsychotic activity was assessed by measuring the ability to block the conditioned avoidance response(CAR) in rats on oral administration; value may range from 4 to 10; assay type: functional; summary of the method: as §1
# [10] = target: T1, Serotonin 2 (5-HT2) receptor; test: In vitro 5-hydroxytryptamine 2 receptor affinity by using [3H]spiperone as the radioligand in rat cortical tissue; value may range from 2.4 to 5.3
# [11] = target: D(2) dopamine receptor (Rattus norvegicus) (UniProt P61169); test: In vitro Dopamine receptor D2 affinity by using [3H]spiperone as the radioligand in rat limbic system at 1 uM concentration of compound at 1 uM; assay type: tissue-based
# Rattus norvegicus [12] = test: Potential antipsychotic activity was assessed by measuring the ability to block the conditioned avoidance response(CAR) in rats on oral administration.; assay type: functional
# D(2) dopamine receptor [13] = target: T2, D(2) dopamine receptor (Rattus norvegicus, UniProt P61169); test: In vitro Dopamine receptor D2 affinity by using [3H]spiperone as the radioligand in rat limbic system at 1 uM concentration of compound; value may range from 39 to 78; assay type: tissue-based
# Mus musculus [14] = organism: Mus musculus; test: animal or person; settings: ip
# Mus musculus [15] = organism: Mus musculus; test: animal or person; settings: ip; remark: listed apart in the source
# Rattus norvegicus [16] = test: Potential antipsychotic activity was assessed by measuring the ability to block the conditioned avoidance response(CAR) in rats on oral administration; indicates insignificant activity; assay type: functional
# D(2) dopamine receptor [17] = target: T2, D(2) dopamine receptor; test: In vitro Dopamine receptor D2 affinity by using [3H]spiperone as the radioligand in rat limbic system at 1 uM concentration of compound; value may range from 72 to 141; assay type: tissue-based
# Rattus norvegicus [18] = test: Potential antipsychotic activity was assessed by measuring the ability to block the conditioned avoidance response(CAR) in rats on oral administration; value may range from 8 to 35; assay type: functional; summary of the method: as §1
# D(2) dopamine receptor [19] = target: T2, D(2) dopamine receptor; test: In vitro Dopamine receptor D2 affinity by using [3H]spiperone as the radioligand in rat limbic system at 1 uM concentration of compound; value may range from 3 to 10; assay type: tissue-based
# [20] = target: T1, Serotonin 2 (5-HT2) receptor; test: In vitro 5-hydroxytryptamine 2 receptor affinity by using [3H]spiperone as the radioligand in rat cortical tissue; value may range from 6 to 75
# D(2) dopamine receptor [21] = target: T2, D(2) dopamine receptor; test: In vitro Dopamine receptor D2 affinity by using [3H]spiperone as the radioligand in rat limbic system at 1 uM concentration of compound; value may range from 0.7 to 1.5; assay type: tissue-based
# [22] = target: T1, Serotonin 2 (5-HT2) receptor; test: In vitro 5-hydroxytryptamine 2 receptor affinity by using [3H]spiperone as the radioligand in rat cortical tissue; value may range from 29 to 132
# D(2) dopamine receptor [23] = target: T2, D(2) dopamine receptor; test: In vitro Dopamine receptor D2 affinity by using [3H]spiperone as the radioligand in rat limbic system at 1 uM concentration of compound; value may range from 238 to 401; assay type: tissue-based
# T2 sequence (P61169 whole entry): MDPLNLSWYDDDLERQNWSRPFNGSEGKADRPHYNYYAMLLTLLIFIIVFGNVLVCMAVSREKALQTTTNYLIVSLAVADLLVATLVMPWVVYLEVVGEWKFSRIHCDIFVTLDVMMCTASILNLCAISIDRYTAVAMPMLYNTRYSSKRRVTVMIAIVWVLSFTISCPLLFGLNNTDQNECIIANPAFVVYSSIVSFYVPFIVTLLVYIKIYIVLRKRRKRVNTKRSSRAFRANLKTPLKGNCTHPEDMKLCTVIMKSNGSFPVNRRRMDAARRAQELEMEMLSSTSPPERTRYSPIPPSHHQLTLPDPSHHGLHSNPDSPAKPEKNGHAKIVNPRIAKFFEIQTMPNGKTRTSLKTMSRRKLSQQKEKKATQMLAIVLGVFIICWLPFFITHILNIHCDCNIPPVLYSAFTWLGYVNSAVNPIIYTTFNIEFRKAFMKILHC
# D(2) dopamine receptor (Rattus norvegicus), sequence (P61169 whole entry): as above
smiles,measurement,setting,value
CN1CCN(C2=Nc3cc(Cl)ccc3Nc3ccccc32)CC1 [CLOZAPINE],ED50,Mus musculus [1],26 mg/kg
same,AB50,Rattus norvegicus [2],11 mg/kg
same,ED50,Mus musculus [3],5 mg/kg
CC1CN(CCCN2CCc3[nH]c4ccc(Cl)cc4c3C2)CC(C)N1.Cl (stereo not drawn),AB50,Rattus norvegicus [4],>40 mg/kg
Cl.Fc1ccc2[nH]c3c(c2c1)CN(CCc1ccccn1)CC3,AB50,Rattus norvegicus [2],38 mg/kg
same,Ki,[5],173 nM
Cl.c1cncc(CCCN2CCc3[nH]c4ccccc4c3C2)c1,AB50,Rattus norvegicus [6],33 mg/kg
same,Ki,[7],252 nM
same,inhibition,[8],43%
Cl.Fc1ccc(-n2c3c(c4cc(F)ccc42)CN(CCc2ccccn2)CC3)cc1,AB50,Rattus norvegicus [9],6 mg/kg
same,Ki,[10],3.6 nM
Cl.c1ccc2c3c([nH]c2c1)CCN(CCCCc1ccncc1)C3,inhibition,[11],41%
same,AB50,Rattus norvegicus [12],>20 mg/kg
Cl.Clc1ccc2[nH]c3c(c2c1)CN(CCCN1CCN(c2ncccn2)CC1)CC3,pKi,D(2) dopamine receptor [13],7.26
same,AB50,Rattus norvegicus [12],>40 mg/kg
O=C(CCCN1CCC(O)(c2ccc(Cl)cc2)CC1)c1ccc(F)cc1 [HALOPERIDOL],ED50,Mus musculus [14],0.1 mg/kg
same,ED50,Mus musculus [15],0.1 mg/kg
same,AB50,Rattus norvegicus [12],0.2 mg/kg
Cl.Clc1ccc2[nH]c3c(c2c1)CN(CCc1ccccn1)CC3,AB50,Rattus norvegicus [16],>40 mg/kg
same,pKi,D(2) dopamine receptor [17],6.99
Cl.Fc1ccc(-n2c3c(c4cc(F)ccc42)CN(CCc2cnccn2)CC3)cc1,AB50,Rattus norvegicus [18],16 mg/kg
same,pKi,D(2) dopamine receptor [19],8.30
same,Ki,[20],23 nM
Cl.Fc1ccc(-n2c3c(c4cc(F)ccc42)CN(CCc2ccc4ccccc4n2)CC3)cc1,pKi,D(2) dopamine receptor [21],9.00
same,AB50,Rattus norvegicus [12],40 mg/kg
Cl.Clc1ccc2[nH]c3c(c2c1)CN(CCCCc1ccncc1)CC3,Ki,[22],60 nM
same,AB50,Rattus norvegicus [2],36 mg/kg
c1ccc2nc(CCN3CCc4[nH]c5ccccc5c4C3)ccc2c1,pKi,D(2) dopamine receptor [23],6.48
